Data: ChEMBL document CHEMBL2150974 (J Med Chem, 2012)
The source made the active and inactive calls. The calls are words filed in the database; no cut-off is given here.

What was measured:
[1] = biological target: T1, Mitogen-activated protein kinase 14 (Homo sapiens, UniProt Q16539); assay: Inhibition of p38alpha at 10 uM by immunosorbent based kinase assay
[2] = biological target: RAC-alpha serine/threonine-protein kinase (Homo sapiens) (UniProt P31749); assay: Inhibition of AKT1 at 10 uM
[3] = biological target: T2, Serine/threonine-protein kinase PLK4 (Homo sapiens) (UniProt O00444); assay: Inhibition of SAK at 10 uM
T2 sequence (whole entry): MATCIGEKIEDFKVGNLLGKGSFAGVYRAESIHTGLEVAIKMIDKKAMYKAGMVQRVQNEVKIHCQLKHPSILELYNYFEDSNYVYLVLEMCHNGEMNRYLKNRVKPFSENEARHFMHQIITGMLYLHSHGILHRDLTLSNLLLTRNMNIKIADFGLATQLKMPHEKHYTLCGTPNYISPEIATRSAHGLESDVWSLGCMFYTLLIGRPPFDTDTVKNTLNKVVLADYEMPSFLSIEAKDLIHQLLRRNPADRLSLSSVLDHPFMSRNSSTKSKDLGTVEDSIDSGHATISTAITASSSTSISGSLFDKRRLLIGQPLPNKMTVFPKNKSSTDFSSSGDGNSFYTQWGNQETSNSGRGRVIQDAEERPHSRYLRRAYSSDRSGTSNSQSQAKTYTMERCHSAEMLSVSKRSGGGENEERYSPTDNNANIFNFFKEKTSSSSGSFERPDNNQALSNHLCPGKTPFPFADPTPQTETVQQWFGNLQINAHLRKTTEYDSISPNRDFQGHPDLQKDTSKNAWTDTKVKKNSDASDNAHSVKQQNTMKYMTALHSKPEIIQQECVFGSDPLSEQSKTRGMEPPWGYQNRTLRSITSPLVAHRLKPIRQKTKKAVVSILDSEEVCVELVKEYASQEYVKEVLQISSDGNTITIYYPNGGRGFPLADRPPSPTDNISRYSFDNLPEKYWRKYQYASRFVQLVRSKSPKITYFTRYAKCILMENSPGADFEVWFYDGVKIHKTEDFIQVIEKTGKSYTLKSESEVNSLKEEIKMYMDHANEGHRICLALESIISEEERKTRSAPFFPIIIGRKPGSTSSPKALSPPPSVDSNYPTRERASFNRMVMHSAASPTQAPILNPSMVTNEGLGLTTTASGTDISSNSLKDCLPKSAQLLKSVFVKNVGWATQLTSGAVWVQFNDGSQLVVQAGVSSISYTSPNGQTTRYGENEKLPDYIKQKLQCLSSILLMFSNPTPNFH

[4] = biological target: T3, NUAK family SNF1-like kinase 1 (Homo sapiens) (UniProt O60285); assay: Inhibition of ARK5 at 10 uM
T3 sequence (whole entry): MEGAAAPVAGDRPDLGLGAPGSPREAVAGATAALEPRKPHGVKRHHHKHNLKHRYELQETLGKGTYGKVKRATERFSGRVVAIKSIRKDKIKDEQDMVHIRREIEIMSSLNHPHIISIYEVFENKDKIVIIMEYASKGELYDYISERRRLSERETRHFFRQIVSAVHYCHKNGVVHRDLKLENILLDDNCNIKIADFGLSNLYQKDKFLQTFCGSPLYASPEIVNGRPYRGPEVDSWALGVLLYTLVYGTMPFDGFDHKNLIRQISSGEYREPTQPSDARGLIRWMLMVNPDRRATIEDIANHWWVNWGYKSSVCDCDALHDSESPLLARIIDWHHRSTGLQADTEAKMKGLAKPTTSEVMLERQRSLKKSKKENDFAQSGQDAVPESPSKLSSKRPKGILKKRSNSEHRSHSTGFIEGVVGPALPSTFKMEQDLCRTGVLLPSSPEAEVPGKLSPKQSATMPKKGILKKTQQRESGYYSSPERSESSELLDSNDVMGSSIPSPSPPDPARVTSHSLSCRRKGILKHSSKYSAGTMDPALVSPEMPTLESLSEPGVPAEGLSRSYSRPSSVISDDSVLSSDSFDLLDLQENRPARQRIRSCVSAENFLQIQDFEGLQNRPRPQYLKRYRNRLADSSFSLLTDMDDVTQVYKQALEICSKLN

[5] = biological target: BDNF/NT-3 growth factors receptor (Homo sapiens) (UniProt Q16620); assay: Inhibition of TRKB at 10 uM
[6] = biological target: Aurora kinase B (Homo sapiens) (UniProt Q96GD4); assay: Inhibition of AuroraB at 10 uM
[7] = biological target: Proto-oncogene tyrosine-protein kinase Src (Homo sapiens) (UniProt P12931); assay: Inhibition of SRC at 10 uM
[8] = test system: Serine/threonine-protein kinase B-raf (Homo sapiens), P15056 [V600E]; assay: Inhibition of BRAF V600E mutant at 10 uM
[9] = biological target: Vascular endothelial growth factor receptor 2 (Homo sapiens) (UniProt P35968); assay: Inhibition of VEGFR2 at 10 uM
[10] = biological target: Insulin receptor (Homo sapiens) (UniProt P06213); assay: Inhibition of INSR at 10 uM
[11] = biological target: Insulin-like growth factor 1 receptor (Homo sapiens) (UniProt P08069); assay: Inhibition of IGF1R at 10 uM
[12] = biological target: Hepatocyte growth factor receptor (Homo sapiens) (UniProt P08581); assay: Inhibition of MET at 10 uM
[13] = biological target: Focal adhesion kinase 1 (Homo sapiens) (UniProt Q05397); assay: Inhibition of FAK at 10 uM
[14] = biological target: Serine/threonine-protein kinase PLK1 (Homo sapiens) (UniProt P53350); assay: Inhibition of PLK1 at 10 uM
[15] = biological target: Tyrosine-protein kinase receptor UFO (Homo sapiens) (UniProt P30530); assay: Inhibition of AXL at 10 uM
[16] = biological target: Serine/threonine-protein kinase N1 (Homo sapiens) (UniProt Q16512); assay: Inhibition of PRK1 at 10 uM
[17] = biological target: Casein kinase II subunit alpha (Homo sapiens) (UniProt P68400); assay: Inhibition of CK2alpha1 at 10 uM
[18] = biological target: T1, Mitogen-activated protein kinase 14; assay: Inhibition of p38alpha by immunosorbent based kinase assay
[19] = biological target: T1, Mitogen-activated protein kinase 14; assay: Inhibition of p38alpha-dependent TNFalpha production in human whole blood at 100 uM
Method in brief: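 Freshly drawn human whole blood, used diluted so that serum albumin and other plasma proteins are present; inhibition of TNF-α release from the blood's immune cells measured.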

Serine/threonine-protein kinase N1 (Homo sapiens), sequence (Q16512 2-942 limits assumed): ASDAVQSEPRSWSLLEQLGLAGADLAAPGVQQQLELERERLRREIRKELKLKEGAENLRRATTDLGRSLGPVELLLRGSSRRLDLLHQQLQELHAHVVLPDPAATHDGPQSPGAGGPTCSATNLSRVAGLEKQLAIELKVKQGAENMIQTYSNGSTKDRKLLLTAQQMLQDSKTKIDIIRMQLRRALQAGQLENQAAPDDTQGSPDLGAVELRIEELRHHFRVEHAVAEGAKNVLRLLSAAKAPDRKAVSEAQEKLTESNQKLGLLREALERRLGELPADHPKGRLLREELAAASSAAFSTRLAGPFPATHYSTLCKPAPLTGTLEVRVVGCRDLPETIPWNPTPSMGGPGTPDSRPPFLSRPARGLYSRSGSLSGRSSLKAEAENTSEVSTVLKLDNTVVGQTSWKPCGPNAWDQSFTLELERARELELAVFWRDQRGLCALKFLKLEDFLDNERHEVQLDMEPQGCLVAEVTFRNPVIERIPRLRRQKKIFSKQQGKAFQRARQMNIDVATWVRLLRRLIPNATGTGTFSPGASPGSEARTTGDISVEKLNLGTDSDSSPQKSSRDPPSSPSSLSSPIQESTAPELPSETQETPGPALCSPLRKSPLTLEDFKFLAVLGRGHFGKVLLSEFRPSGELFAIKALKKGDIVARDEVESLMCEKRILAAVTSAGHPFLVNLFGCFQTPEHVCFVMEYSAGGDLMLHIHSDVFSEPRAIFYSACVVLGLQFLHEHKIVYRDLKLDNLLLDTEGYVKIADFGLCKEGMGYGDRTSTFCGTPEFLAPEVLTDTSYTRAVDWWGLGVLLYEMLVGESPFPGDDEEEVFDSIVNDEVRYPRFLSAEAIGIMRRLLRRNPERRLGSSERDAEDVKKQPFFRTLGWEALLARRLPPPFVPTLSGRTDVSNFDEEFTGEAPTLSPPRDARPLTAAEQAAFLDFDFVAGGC
Insulin receptor (Homo sapiens), sequence (P06213 28-758 limits assumed): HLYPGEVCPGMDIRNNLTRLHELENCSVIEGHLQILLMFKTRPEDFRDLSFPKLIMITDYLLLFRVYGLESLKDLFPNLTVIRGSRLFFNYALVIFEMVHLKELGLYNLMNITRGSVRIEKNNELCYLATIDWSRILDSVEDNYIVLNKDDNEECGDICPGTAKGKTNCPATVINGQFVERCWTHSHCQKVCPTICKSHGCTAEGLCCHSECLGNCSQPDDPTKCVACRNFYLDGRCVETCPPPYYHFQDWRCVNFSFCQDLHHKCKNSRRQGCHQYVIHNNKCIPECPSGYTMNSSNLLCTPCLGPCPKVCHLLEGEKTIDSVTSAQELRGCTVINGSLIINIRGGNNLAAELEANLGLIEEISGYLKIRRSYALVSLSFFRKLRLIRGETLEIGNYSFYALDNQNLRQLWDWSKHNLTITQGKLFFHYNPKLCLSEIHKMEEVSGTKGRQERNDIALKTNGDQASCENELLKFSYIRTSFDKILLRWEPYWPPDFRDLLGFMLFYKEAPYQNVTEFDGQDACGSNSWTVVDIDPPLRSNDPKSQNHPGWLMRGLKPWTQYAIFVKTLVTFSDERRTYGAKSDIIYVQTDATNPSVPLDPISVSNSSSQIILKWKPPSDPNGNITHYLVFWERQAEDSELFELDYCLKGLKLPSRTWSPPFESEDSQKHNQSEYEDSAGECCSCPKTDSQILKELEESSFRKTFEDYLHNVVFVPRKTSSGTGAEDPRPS
Insulin receptor (Homo sapiens), sequence (P06213 763-1382 limits assumed): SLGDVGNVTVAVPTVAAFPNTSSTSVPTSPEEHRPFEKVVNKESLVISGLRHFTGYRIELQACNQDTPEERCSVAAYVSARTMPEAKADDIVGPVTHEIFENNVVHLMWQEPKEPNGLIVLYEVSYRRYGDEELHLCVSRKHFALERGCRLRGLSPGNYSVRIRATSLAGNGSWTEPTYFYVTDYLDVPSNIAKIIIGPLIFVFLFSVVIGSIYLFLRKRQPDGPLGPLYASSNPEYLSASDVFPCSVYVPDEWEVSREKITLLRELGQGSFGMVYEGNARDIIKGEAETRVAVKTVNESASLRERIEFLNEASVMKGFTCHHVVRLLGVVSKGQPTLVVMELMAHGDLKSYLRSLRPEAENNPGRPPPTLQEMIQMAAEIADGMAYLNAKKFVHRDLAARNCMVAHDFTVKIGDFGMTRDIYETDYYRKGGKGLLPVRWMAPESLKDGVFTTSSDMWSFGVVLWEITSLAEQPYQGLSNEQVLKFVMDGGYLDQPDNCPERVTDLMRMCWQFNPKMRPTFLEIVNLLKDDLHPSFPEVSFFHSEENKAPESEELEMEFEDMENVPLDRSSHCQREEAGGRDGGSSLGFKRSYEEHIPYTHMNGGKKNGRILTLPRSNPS
T1 sequence (Q16539 whole entry): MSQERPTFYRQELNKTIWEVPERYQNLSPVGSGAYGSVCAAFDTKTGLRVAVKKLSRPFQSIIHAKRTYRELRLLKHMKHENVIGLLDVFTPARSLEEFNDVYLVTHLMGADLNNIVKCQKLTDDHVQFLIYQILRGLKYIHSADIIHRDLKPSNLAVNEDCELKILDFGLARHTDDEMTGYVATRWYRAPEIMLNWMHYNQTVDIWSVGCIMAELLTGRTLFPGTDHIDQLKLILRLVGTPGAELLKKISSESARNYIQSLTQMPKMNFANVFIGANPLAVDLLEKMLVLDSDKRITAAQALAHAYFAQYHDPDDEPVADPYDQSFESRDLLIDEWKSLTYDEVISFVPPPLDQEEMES
Tyrosine-protein kinase receptor UFO (Homo sapiens), sequence (P30530 whole entry): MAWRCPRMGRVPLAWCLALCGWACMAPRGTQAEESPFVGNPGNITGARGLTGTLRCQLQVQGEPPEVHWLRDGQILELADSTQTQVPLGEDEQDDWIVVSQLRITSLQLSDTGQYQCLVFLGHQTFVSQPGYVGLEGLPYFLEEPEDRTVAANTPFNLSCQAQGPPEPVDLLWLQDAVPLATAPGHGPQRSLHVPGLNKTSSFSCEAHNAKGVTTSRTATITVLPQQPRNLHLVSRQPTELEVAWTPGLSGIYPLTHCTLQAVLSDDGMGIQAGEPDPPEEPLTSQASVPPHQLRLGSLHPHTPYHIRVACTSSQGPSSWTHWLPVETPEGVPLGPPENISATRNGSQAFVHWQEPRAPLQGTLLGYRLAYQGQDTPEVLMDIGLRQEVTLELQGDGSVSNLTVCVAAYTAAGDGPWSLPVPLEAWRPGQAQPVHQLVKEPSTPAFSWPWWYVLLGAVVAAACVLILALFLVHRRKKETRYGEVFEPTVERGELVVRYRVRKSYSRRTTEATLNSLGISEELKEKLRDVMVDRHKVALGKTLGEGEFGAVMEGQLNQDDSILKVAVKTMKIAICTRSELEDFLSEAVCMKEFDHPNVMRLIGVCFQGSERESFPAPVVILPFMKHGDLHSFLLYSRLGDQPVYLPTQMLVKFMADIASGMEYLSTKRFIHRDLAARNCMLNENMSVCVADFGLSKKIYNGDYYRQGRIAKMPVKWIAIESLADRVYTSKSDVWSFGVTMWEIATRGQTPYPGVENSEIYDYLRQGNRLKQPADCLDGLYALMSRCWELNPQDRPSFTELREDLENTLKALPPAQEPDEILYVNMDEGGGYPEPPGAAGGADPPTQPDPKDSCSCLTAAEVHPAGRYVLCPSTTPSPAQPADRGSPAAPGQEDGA
Focal adhesion kinase 1 (Homo sapiens), sequence (Q05397 2-1052 limits assumed): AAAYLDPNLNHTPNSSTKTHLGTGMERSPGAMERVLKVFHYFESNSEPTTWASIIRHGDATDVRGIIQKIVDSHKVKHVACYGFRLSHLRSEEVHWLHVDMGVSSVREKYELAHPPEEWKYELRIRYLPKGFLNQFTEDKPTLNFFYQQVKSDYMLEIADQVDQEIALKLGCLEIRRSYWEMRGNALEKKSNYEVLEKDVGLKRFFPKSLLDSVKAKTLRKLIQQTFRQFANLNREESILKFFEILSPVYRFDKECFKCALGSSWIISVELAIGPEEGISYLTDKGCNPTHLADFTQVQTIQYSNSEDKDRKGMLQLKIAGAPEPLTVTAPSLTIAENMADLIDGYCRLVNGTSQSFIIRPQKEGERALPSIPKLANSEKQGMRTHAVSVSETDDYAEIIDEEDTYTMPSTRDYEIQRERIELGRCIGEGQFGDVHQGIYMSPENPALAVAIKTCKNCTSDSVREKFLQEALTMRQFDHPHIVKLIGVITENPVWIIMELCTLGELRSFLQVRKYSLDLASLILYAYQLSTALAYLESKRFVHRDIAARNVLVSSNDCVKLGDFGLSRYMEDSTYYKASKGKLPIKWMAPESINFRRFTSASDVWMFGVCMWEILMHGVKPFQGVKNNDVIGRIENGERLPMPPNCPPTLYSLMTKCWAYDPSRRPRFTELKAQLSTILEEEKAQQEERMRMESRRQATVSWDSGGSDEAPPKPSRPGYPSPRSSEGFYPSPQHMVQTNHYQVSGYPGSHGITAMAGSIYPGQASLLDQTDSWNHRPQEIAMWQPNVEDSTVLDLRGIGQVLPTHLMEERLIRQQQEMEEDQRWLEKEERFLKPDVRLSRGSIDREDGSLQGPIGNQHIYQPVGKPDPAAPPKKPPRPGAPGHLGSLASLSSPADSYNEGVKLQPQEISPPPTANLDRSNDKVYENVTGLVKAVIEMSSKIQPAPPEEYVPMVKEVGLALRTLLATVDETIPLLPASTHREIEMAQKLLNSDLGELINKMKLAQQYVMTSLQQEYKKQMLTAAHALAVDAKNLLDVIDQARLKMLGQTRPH
RAC-alpha serine/threonine-protein kinase (Homo sapiens), sequence (P31749 whole entry): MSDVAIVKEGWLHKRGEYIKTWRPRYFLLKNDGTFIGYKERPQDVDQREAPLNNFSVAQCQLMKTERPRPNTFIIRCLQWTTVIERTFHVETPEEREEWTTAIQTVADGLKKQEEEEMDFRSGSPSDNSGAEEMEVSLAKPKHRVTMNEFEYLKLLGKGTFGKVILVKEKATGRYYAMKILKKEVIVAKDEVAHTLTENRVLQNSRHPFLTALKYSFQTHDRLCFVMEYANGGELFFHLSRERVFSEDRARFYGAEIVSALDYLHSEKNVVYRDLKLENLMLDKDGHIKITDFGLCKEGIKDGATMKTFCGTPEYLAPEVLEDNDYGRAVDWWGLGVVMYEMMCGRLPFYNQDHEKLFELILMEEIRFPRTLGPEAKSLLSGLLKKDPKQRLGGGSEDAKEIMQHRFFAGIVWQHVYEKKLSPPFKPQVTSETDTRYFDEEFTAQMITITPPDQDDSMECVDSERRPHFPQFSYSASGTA

| Structure (SMILES) | inhibition [1] [%] | inhibition [2] | inhibition [3] | inhibition [4] | inhibition [5] | inhibition [6] | inhibition [7] | inhibition [8] | inhibition [9] | inhibition [10] | inhibition [11] | inhibition [12] | inhibition [13] | inhibition [14] | inhibition [15] | inhibition [16] | inhibition [17] | IC50 [18] [nM] | inhibition [19] [%] |
| --- | --- | --- | --- | --- | --- | --- | --- | --- | --- | --- | --- | --- | --- | --- | --- | --- | --- | --- | --- |
| COc1ccc2c(c1)C(=O)c1ccc(-c3ccccc3)cc1CC2 | 32 | inactive | inactive | inactive | inactive | inactive | inactive | inactive | inactive | inactive | inactive | inactive | inactive | inactive | inactive | inactive | inactive |  |  |
| COc1ccc2ccc3cc(Nc4ccc(F)cc4F)ccc3c(=O)c2c1 | 21 | inactive | inactive | inactive | inactive | inactive | inactive | inactive | inactive | inactive | inactive | inactive | inactive | inactive | inactive | inactive | inactive |  |  |
| CC1(C)OC[C@H](COc2cccc3c2CCc2cc(Nc4ccc(F)cc4F)ccc2C3=O)O1 |  | inactive | inactive | inactive | inactive | inactive | inactive | inactive | inactive | inactive | inactive | inactive | inactive | inactive | inactive | inactive | inactive | 440 | 40 |
